Assay [1] deals with Rattus norvegicus. Kind of assay: Tested for concentration required to reduce the food consumption by 20 % subcutaneously. As to conditions: Rattus norvegicus, sc; read-out: ED50. It is filed as functional. Put shortly:
(§1)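 Obese Zucker rats, 3-4 months old, trained to eat only 8 am-4 pm. Groups of 4 (2 male, 2 female), with one saline control group daily. Compound in saline with 10% DMSO, given sc on 3 consecutive days, typical doses 5.0-0.08 mg/kg (0.02-20 in some cases). Intake measured over the first 4 h. ED20 from regression of the linear portion of the dose-response curve.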

In assay [2] the target is Kappa-type opioid receptor (Cavia porcellus) (UniProt P41144). Kind of assay: Binding affinity towards kappa-opioid receptor by displacement of [3H]EKC in guinea pig cortical tissue at 10 nM. The method, boiled down:
(§2)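 [3H]EKC binding to guinea pig cortical tissue, with fentanyl and DADL present to block mu and delta sites. Percent displacement measured at 10 and 100 nM test compound, run in triplicate.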

For assay [3] the target is unchanged. Description: Binding affinity towards kappa-opioid receptor by displacement of [3H]EKC in guinea pig cortical tissue at 100 nM. Put shortly:
as §2

The target in assay [4] is Kappa-type opioid receptor (Mus musculus) (UniProt P33534). Description: Antagonist activity towards U50 488 induced kappa opioid receptor by mouse writhing assay at 2.5 mg/kg subcutaneously. It is filed as functional, organism-based. Also noted: dose 2.5 mg/kg. The method, boiled down:
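Mouse acetic acid writhing: 0.6% acetic acid ip, writhes counted for 10 min starting 5 min after injection. 5 mice/point, ≥5 doses varied 2-fold, each mouse used once. AD50 = antagonist dose reducing agonist-induced writhing inhibition to 50%.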

The target of assay [5] is Kappa-type opioid receptor (Rattus norvegicus) (UniProt P34975). Description: Antagonism of bremazocine induced kappa receptor diuresis in rats at a concentration of 0.08 mg/kg subcutaneously. It is filed as functional, organism-based. Also noted: dose 0.08 mg/kg. The method, boiled down: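 Male Long-Evans hooded rats (350-500 g), reused no more than twice weekly. Bremazocine 0.08 mg/kg sc, test antagonist sc on the opposite side without delay. Rats housed in metabolism cages; urine volume recorded at 2 and 5 h. 3 rats/dose, doses varied 2-fold. AD50 = dose reducing cumulative 5-h induced urination by 50%.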

For assay [6], the target named is Mu-type opioid receptor (Mus musculus) (UniProt P42866). Description: Antagonistic activity towards morphine induced mu-opioid receptor by mouse writhing assay at 1.25 mg/kg subcutaneously. It counts as functional, organism-based. Also noted: dose 1.25 mg/kg. Put shortly: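 Mouse acetic acid writhing: 0.6% acetic acid ip, writhes counted for 10 min starting 5 min after injection. Agonist (morphine 1.25 mg/kg or U50,488 2.5 mg/kg) and antagonist given sc 20 min before acid. 5 mice/point, ≥5 doses varied 2-fold, each mouse used once. AD50 = antagonist dose reducing agonist-induced writhing inhibition to 50%.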

Assay [7] relates to Rattus norvegicus. Description: Tested for concentration required to reduce the food consumption by 20 % subcutaneously; effect on feeding was minimal and not dose related. It counts as functional. As to conditions: sc. The method, boiled down:
as §1

Assay [8] deals with Kappa-type opioid receptor (Cavia porcellus, UniProt P41144). Kind of assay: Binding affinity towards kappa opioid receptor by displacement of [3H]EKC in guinea pig cortical tissue. The method, boiled down: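 Radioligand displacement. Kappa: [3H]EKC, guinea pig cortex, with fentanyl and DADL added to block mu/delta binding. Delta: [3H]DADL, rat brain homogenate.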
Another assay has as its target Mu-type opioid receptor (Rattus norvegicus, UniProt P33535). Kind of assay: Binding affinity towards mu-opioid receptor by the displacement of [3H]Nal in rat brain homogenates. It counts as tissue-based.
In assay [9] the test system is Rattus norvegicus. Kind of assay: Tested for concentration required to reduce the food consumption by 20 % subcutaneously; The maximum effect achievedwas approximately 20% and not dose related. It is filed as functional. Particulars: sc. Put shortly:
as §1

Bounds are passed on as bounds.

Chain of Kappa-type opioid receptor (Cavia porcellus) (P41144 whole entry): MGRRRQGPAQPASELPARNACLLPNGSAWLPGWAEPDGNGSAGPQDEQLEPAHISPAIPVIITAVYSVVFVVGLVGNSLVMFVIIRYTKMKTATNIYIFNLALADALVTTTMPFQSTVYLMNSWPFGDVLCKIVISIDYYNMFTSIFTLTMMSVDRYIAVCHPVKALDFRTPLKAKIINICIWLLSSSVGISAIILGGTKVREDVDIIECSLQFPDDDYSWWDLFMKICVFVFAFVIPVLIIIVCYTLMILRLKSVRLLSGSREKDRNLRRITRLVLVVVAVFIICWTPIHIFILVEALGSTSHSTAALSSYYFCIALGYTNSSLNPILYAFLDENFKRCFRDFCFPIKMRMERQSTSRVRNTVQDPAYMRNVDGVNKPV
Chain of Kappa-type opioid receptor (Mus musculus) (P33534 whole entry): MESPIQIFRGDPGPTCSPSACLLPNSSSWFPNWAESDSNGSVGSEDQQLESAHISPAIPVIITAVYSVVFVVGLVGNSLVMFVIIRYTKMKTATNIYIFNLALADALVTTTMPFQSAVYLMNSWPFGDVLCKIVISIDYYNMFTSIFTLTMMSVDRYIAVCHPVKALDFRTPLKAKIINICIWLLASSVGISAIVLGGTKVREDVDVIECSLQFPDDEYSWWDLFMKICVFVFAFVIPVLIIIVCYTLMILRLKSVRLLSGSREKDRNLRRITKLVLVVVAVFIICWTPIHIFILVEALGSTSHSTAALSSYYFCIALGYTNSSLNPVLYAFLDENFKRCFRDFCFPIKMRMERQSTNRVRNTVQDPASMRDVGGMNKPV
Chain of Mu-type opioid receptor (Mus musculus) (P42866 whole entry): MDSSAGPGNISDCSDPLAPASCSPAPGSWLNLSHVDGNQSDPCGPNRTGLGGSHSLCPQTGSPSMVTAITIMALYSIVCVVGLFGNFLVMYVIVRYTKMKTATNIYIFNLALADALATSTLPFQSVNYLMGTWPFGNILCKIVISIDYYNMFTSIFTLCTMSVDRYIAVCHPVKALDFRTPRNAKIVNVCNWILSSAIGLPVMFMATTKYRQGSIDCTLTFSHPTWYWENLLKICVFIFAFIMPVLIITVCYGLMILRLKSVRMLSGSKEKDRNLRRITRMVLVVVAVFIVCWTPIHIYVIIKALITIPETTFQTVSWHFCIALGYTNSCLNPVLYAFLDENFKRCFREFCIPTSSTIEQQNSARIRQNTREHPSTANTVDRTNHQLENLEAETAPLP
Chain of Kappa-type opioid receptor (Rattus norvegicus) (P34975 whole entry): as the sequence (P33534 whole entry) above, with D11E, S17A, S51P, A308V counted along it
Chain of Kappa-type opioid receptor (P41144 whole entry): as the sequence (P41144 whole entry) above
Chain of Mu-type opioid receptor (P33535 whole entry): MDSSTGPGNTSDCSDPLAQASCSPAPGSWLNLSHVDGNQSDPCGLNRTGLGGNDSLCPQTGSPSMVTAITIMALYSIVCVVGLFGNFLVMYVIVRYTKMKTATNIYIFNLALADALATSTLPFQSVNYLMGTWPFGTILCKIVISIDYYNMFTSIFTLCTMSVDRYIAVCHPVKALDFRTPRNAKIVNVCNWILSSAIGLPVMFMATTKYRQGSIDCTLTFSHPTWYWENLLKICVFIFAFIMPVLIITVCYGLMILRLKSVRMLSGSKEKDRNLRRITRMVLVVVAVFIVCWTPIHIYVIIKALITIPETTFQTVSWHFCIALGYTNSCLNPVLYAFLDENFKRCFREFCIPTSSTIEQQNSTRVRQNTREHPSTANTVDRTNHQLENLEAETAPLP

With `CCCCCCCN1CC[C@@](C)(c2cccc(O)c2)[C@@H](C)C1`, the ED50 in the assay with Rattus norvegicus [1] came to 0.4 mg/kg. Besides, the Displacement came out at 57% in assay [2] and 87% in assay [3]. Also, the AD50 in assay [4] was more than 0.64 mg/kg; in assay [5] it was 3.3 mg/kg; in assay [6] it was 0.21 mg/kg.

`C[C@@H]1CN(CC[C@@H](O)C2CCCCC2)CC[C@]1(C)c1cccc(O)c1` returned an ED50 in the assay with Rattus norvegicus [7] of more than 1.25 mg/kg. The Ki in assay [8] amounted to 14.3 nM; on Mu-type opioid receptor, 2.2 nM. For the same compound, the figures for the AD50 in assay [4], in assay [5] and in [6] were 0.52 mg/kg, 5.2 mg/kg and 0.52 mg/kg, respectively.

For `CCCCCN1CC[C@@](C)(c2cccc(O)c2)[C@@H](C)C1`, the ED50 in the assay with Rattus norvegicus [1] stood at 3.8 mg/kg. Moreover, the Displacement came out at 44% in assay [2] and 78% in assay [3]. Besides, the AD50 in assay [4] was 0.6 mg/kg.

`O=C1CC[C@@]2(O)[C@H]3Cc4ccc(O)c5c4[C@@]2(CCN3CC2CC2)[C@H]1O5` [NALTREXONE] came in with an ED50 in the assay on Rattus norvegicus [9] of 1.7 mg/kg.
